An excerpt weighted towards active compounds, which were near 4% of everything screened.
SIRT5 inh – blocks human SIRT5 desuccinylation of peptide | Q9NXA8 | Purified SirT5, succinyl-peptide AMC, trypsin-coupled fluorescence | inhibition, % at 15 µM | actives 1.1% (n = 330,000) | AID 652115; in the data active means inhibition above about 15%; inconclusive means no clear call, values can overlap the other calls
Target sequence (Q9NXA8 whole entry, looked up): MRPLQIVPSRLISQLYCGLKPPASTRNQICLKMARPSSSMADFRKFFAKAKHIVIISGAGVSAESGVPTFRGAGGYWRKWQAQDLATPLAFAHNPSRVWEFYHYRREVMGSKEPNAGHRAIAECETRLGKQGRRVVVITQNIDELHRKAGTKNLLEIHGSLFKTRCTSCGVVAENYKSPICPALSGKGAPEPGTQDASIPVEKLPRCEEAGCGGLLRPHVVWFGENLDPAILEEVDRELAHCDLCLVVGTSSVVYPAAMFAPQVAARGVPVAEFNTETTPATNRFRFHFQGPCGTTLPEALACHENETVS
E-sel inducer – E-selectin induction on HUVECs; activation, % at 7.58 µM; HUVEC E-selectin immunofluorescence imaging; normalized: neutral wells 0, TNF-alpha wells 100; actives 0.37% (n = 260,000); P16581;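 active means mean E-selectin-positive cell signal at least 10% of the positive control, reached in at least 60% of replicates, without over 20% cell loss; inconclusive means no rule given, readout overlaps actives, possibly toxicity-flagged; inactive means the rest, including those meeting only one limit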
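Test system: HUVEC | Signal: Immunofluorescence imaging | Read-out: Percent E-selectin-positive cells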
Statin myotox sup – protects C2C12 myotubes from simvastatin toxicity; ATP luminescence, 48 h; scaled: DMSO 0, geranylgeraniol control 100; rescue of ATP level, % at 7.49 µM; actives 0.78% (n = 330,000);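 active means mean ATP rescue above about 67%, or every replicate alone reaching that limit, limit read from the data, passing the limit was not always enough; inconclusive means no clear call, values can overlap the other calls; inactive means mean under the limit and some replicate under it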;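 further: myotubes were challenged with 10 µM simvastatin during compound exposure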
Ecoli rRNA inh – inhibitors of bacterial rRNA selective over humanized ribosomes | GFP signal change (wild-type ribosome), % (test concentration not listed) | AID 720706 | actives 1.6% (n = 350,000) | E. coli WT GFP vs humanized-ribosome RFP mutants, fluorescence, 24 h; stronger effect = lower value; DMSO median 0, no signal -100;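 active means significant combined selectivity score with lowered wild-type GFP, culture density cut under 30%, mutant RFP and density less affected; inactive means any of these conditions unmet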
FN deposition inh – fibronectin deposition inhibition. AH1F fibroblasts, Alexa488-fibronectin deposition fluorescence, overnight. actives 0.086% (n = 350,000). inhibition, % at 12.6 µM;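 active means mean inhibition across replicates of 30% or more, regardless of how many single replicates reach that level; inconclusive means mean under 30% yet at least half of replicates reach 30%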;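 further: positive control wells lacked labelled fibronectin entirely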
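Material: AH1F fibroblast monolayer depositing Alexa488-labelled fibronectin into matrix / Amount: 10000 AH1F cells per well / Signal: fluorescence 485/525 nm / Medium: DMEM, 2% serum / Compound: single dose, pinned / Incubation: 1 h cell adhesion before compound, then overnight fibronectin incubation / Reagent: Alexa488-FN, 24 nM final / Read-out: inhibition of fibronectin deposition signal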
FGF22 binding – binders of recombinant human FGF22 by thermal shift | Q9HCT0 | SYPRO orange fluorescence; percent of sucrose octasulfate shift, DMSO zero | activity (Tm shift, normalised), % at 9.99 µM | actives 1.5% (n = 340,000);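 active means mean Tm shift, scaled 0 neutral to 100 positive control, at about 1.3% or above, every replicate too, limit read from the data; inconclusive means no clear call, values can overlap the other calls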
Target sequence (Q9HCT0 whole entry, looked up): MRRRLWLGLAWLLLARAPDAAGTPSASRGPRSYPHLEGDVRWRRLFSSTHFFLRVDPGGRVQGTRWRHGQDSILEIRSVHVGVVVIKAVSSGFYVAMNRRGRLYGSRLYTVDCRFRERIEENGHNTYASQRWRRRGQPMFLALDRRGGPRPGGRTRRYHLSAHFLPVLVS
* = called active by the depositor; ! = repeats disagree.

Results for O=C(C[C@@H]1C[C@@H]2c3cc(NC(=O)Nc4ccccc4)ccc3O[C@@H]2[C@@H](CO)O1)NC1CCCC1 ?
E-sel inducer: 0; Statin myotox sup: 0; Ecoli rRNA inh: 1; FN deposition inh: -2; FGF22 binding: 0

Results for C[C@H]1CN([C@@H](C)CO)C(=O)c2cc(NC(=O)c3ccncc3)ccc2O[C@H]1CN(C)Cc1ccncc1 ?
SIRT5 inh: 4; E-sel inducer: 0; Statin myotox sup: -17; Ecoli rRNA inh: 4; FGF22 binding: 0

What do the screens show for `COc1ccc(N=C2NC(=O)/C(=C/C=C/c3ccccc3)S2)cc1`?
SIRT5 inh: 0; E-sel inducer: 1; Ecoli rRNA inh: 3; FN deposition inh: -15; FGF22 binding: 0

What do the screens show for `Cc1ccsc1/C=N/NC(=O)c1nnn(-c2nonc2N)c1C(C)C`?
SIRT5 inh: -3; Statin myotox sup: -5; Ecoli rRNA inh: -18*; FN deposition inh: -11; FGF22 binding: 0

What do the screens show for `Cc1cccc(OCC(=O)N2CCN(S(C)(=O)=O)CC2)c1`?
SIRT5 inh: -1; E-sel inducer: 0; Ecoli rRNA inh: 10; FN deposition inh: 11; FGF22 binding: 43*

Results for CCOC(=O)c1c(C)[nH]c(C)c1C(=O)COC(=O)c1cc2ccccc2cc1O ?
SIRT5 inh: 112*; E-sel inducer: 0; Ecoli rRNA inh: -37; FN deposition inh: 1; FGF22 binding: 0

Results for O=C(CCCc1nc(-c2ccccc2)no1)Nc1cccnc1 ?
Statin myotox sup: 86*; FN deposition inh: -3

Results for C[C@H]1CN([C@@H](C)CO)C(=O)CCCn2nncc2CO[C@@H]1CN(C)Cc1ccc2c(c1)OCCN2C ?
E-sel inducer: 0; Statin myotox sup: 9; Ecoli rRNA inh: -2; FN deposition inh: 6; FGF22 binding: -1

How did CCNC(=O)[C@H]1[C@H](CO)[C@H]2Cn3c(ccc(-c4cccc(F)c4)c3=O)[C@H]2N1Cc1cc(F)ccc1F do in these assays?
SIRT5 inh: -12; E-sel inducer: -1; Statin myotox sup: 23; Ecoli rRNA inh: -3; FGF22 binding: 0

Results for C[C@H](CO)N1C[C@H](C)[C@H](CN(C)C(=O)Nc2ccc3c(c2)OCO3)Oc2c(NC(=O)Nc3ccc4c(c3)OCO4)cccc2C1=O ?
SIRT5 inh: 5; E-sel inducer: 0; Statin myotox sup: 6; Ecoli rRNA inh: 1; FGF22 binding: 0

How did Cc1ccc(S(=O)(=O)Nc2ccc3c(c2)C(=O)N([C@H](C)CO)C[C@H](C)[C@@H](CN(C)S(=O)(=O)c2ccc(Cl)cc2)OCCCC[C@H](C)O3)cc1 do in these assays?
E-sel inducer: 0; Ecoli rRNA inh: -3; FN deposition inh: -8; FGF22 binding: 31*

Results for C[C@H](CO)N1C[C@H](C)[C@@H](CN(C)Cc2ccc(-c3ccccc3)cc2)Oc2ccc(NC(=O)Cc3ccccc3)cc2CC1=O ?
SIRT5 inh: 5; E-sel inducer: 7; Statin myotox sup: 76*; Ecoli rRNA inh: -3; FGF22 binding: 0

How did COc1ccc(CN(C)C[C@H]2Oc3ccc(NC(=O)C4CCCCC4)cc3CC(=O)N([C@@H](C)CO)C[C@H]2C)cc1 do in these assays?
SIRT5 inh: 4; Statin myotox sup: -3; Ecoli rRNA inh: -3; FGF22 binding: 1.7*

Results for COc1cccc(-n2c(SCC(=O)O)nnc2-c2cccnc2)c1 ?
SIRT5 inh: 2; Statin myotox sup: -1; Ecoli rRNA inh: 0; FGF22 binding: 0

How did Cc1cc(C)c(NS(=O)(=O)c2cccc3cccnc23)c(C)c1 do in these assays?
SIRT5 inh: -1; Statin myotox sup: 2; Ecoli rRNA inh: -12; FGF22 binding: 0

How did Nc1nc(NCc2c(F)cccc2Cl)nn1-c1ccccc1 do in these assays?
Statin myotox sup: 101*; FN deposition inh: -5

How did COc1cc(C(=O)Nc2nnc(-c3sccc3C)s2)cc(OC)c1OC do in these assays?
Statin myotox sup: 98*; FN deposition inh: 9

Results for C[C@@H]1CCCCO[C@@H](CN(C)Cc2ccccc2)[C@@H](C)CN([C@@H](C)CO)C(=O)c2cc(NS(=O)(=O)c3cn(C)cn3)ccc2O1 ?
SIRT5 inh: 0; E-sel inducer: 0; Ecoli rRNA inh: 3; FN deposition inh: 8; FGF22 binding: 0

Results for O=C(NC1CCN(C(=O)N2c3ccccc3Sc3ccccc32)CC1)c1ccccc1F ?
SIRT5 inh: -2; Statin myotox sup: 76*; Ecoli rRNA inh: -20*; FGF22 binding: 0

What do the screens show for `COc1ccc(NC(=O)CNC(=O)Cn2c(C)cc3ccccc3c2=O)c(OC)c1`?
SIRT5 inh: 0; Ecoli rRNA inh: 17; FN deposition inh: 8; FGF22 binding: 43*

Results for CN1C(=O)c2cc(NC(=O)c3ccc(Cl)cc3)ccc2OC[C@H]2O[C@H](CC(=O)O)CC[C@@H]21 ?
E-sel inducer: 0; Statin myotox sup: 10; Ecoli rRNA inh: -1; FN deposition inh: -6

Results for C[C@H]1CCCCO[C@@H](CN(C)Cc2ccc(C(F)(F)F)cc2)[C@@H](C)CN([C@@H](C)CO)C(=O)c2cc(NC(=O)Cc3ccccc3)ccc2O1 ?
E-sel inducer: 5; Statin myotox sup: 6; Ecoli rRNA inh: 0; FGF22 binding: 0

What do the screens show for `O=C(NNC(=O)c1ccccc1C(=O)O)c1ccc(-c2ccccc2)cc1`?
SIRT5 inh: -1; Ecoli rRNA inh: 7; FN deposition inh: 11; FGF22 binding: 43*

How did O=C(CSc1nnnn1-c1ccccc1)NC(=O)NCc1ccco1 do in these assays?
Statin myotox sup: 95*

What do the screens show for `CNC[C@H]1Oc2ccc(NC(=O)CCN3CCOCC3)cc2CC(=O)N([C@@H](C)CO)C[C@H]1C`?
E-sel inducer: 0; Statin myotox sup: -11; Ecoli rRNA inh: 2; FN deposition inh: -9; FGF22 binding: 0

Results for Cc1cccc(NC2=NC(C)(C)N=C(N)N2)c1C ?
Statin myotox sup: 112*; FN deposition inh: -2

How did C[C@H](NC(=O)C[C@@H]1CC[C@@H]2[C@H](COC[C@H](O)CN2C(=O)Nc2cc(Cl)cc(Cl)c2)O1)c1ccccc1 do in these assays?
SIRT5 inh: 0; E-sel inducer: 0; Statin myotox sup: -3; Ecoli rRNA inh: -33; FN deposition inh: -6; FGF22 binding: 0

Results for C[C@@H]1CN([C@H](C)CO)C(=O)c2ccccc2-c2ccccc2CO[C@@H]1CN(C)C(=O)C1CC1 ?
Ecoli rRNA inh: 3; FN deposition inh: -12

High-throughput results as filed in PubChem BioAssay.
